“Also recorded” adds a separate entry of the source.
Columns and labels:
c-Met [1] = settings: read-out: IC50 towards c-Met; cited from earlier work
[2] = test system: ovarian cancer cell lines; settings: with paclitaxel + carboplatin, multiple ovarian cancer cell lines; cited from earlier work
[3] = test system: metastatic or locally advanced solid tumors; experiment: anti-tumor activity; format: in vivo, human
In short: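 Adults with histologically confirmed metastatic or locally advanced solid tumors lacking standard therapy, ECOG 0–1, received test compound twice daily from 50 mg in escalating cohorts. Cycle 1 was 14 days followed by a 1-week holiday, cycles 2–4 were 14 days, and cycles from 5 on were 28 days. RECIST 1.0 imaging at end of cycle 4, then every two cycles. All patients dosed at least once analysed.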

c-Met [4] = settings: GTL-16 gastric cancer cells, cited from earlier work
[5] = test system: patients with metastatic or locally advanced solid tumors; experiment: Phase I dose escalation: safety, DLT, MTD; format: in vivo
tyrosine kinases = settings: cited from earlier work
c-Met [6] = settings: A549 non-small cell lung carcinoma cell line; cited from earlier work
GTL-16 xenograft = settings: twice-daily 100 mg/kg orally, cited from earlier work
[7] = test system: non-small cell lung cancer cell lines; settings: high c-Met expressing cell lines; cited from earlier work
[8] = plasma pharmacokinetics in patients; format: in vivo, human
[9] = test system: gastric and non-small cell lung cell lines; settings: a number of cell lines; most pronounced in gastric and non-small cell lung cell lines; cited from earlier work
medullary thyroid cancer = settings: monotherapy; cited from earlier work
[10] = Dose Level 5, 550 mg BID, Fatigue
[11] = Dose Level 6, 750 mg BID, Nausea
[12] = Dose Level 7, 1050 mg BID, Nausea
[13] = Dose Level 7, 1050 mg BID, Vomiting
[14] = Dose Level 8, 1500 mg BID, Elevated ALT
[15] = Dose Level 8, 1500 mg BID, Elevated AST
[16] = Dose Level 8, 1500 mg BID, Elevated Amylase
[17] = Dose Level 8, 1500 mg BID, Hypokalaemia

Cn1cc(-c2cnc3ccc4ccc(CS(=O)(=O)NCc5ccccn5)cc4c(=O)c3c2)cn1 [MK-8033, 1-[3-(1-methyl-1H-pyrazol-4-yl)-5-oxo-5H-benzo[4,5]cyclohepta[1,2-b]pyridin-7-yl] -N-(pyridin-2-ylmethyl)methanesulfonamide]
IC50 (c-Met [1]): 1 nM
cell growth inhibition in combination with chemotherapy [2]: synergized
median progression-free survival (PFS) ([3]; 95% confidence interval 42–115 days): 57 days
PFS rate ([3]; at 6 weeks): 80.4%
PFS rate ([3]; at 12 weeks): 15.2%
patients with stable disease (SD), % ([3]; best response): 18.2%
patients with partial response (PR) ([3]; endometrioid adenocarcinoma): One
patients with best response of progressive disease (PD), % ([3]; human, in vivo): 71.7%
PFS of the responding patient ([3]; patient with endometrioid adenocarcinoma): 846 days
autophosphorylation of c-Met in the C-terminal docking site (c-Met [4]; constitutively activated c-MET): potently inhibited
downstream signaling events such as ERK1/2 and AKT (c-Met [4]): inhibited
No. of Subjects with a DLT ([5]; Dose Level 1 (n = 1), 50 mg BID, Total): 0
No. of Subjects with a DLT ([5]; Dose Level 2 (n = 1), 100 mg BID, Total): 0
No. of Subjects with a DLT ([5]; Dose Level 3 (n = 3), 200 mg BID, Total): 0
No. of Subjects with a DLT ([5]; Dose Level 4 (n = 4), 400 mg BID, Total): 0
No. of Subjects with a DLT ([5]; Dose Level 5 (n = 7), 550 mg BID, Fatigue): 1
No. of Subjects with a DLT ([5]; Dose Level 5 (n = 7), 550 mg BID, Total): 1
Number of DLTs Grade 1 [5, 10]: 0
Number of DLTs Grade 2 [5, 10]: 0
Number of DLTs Grade 3 [5, 10]: 1
Number of DLTs Grade 4 [5, 10]: 0
No. of Subjects with a DLT ([5]; Dose Level 6 (n = 18), 750 mg BID, Nausea): 1
No. of Subjects with a DLT ([5]; Dose Level 6 (n = 18), 750 mg BID, Total): 1
Number of DLTs Grade 1 [5, 11]: 0
Number of DLTs Grade 2 [5, 11]: 1
Number of DLTs Grade 3 [5, 11]: 0
Number of DLTs Grade 4 [5, 11]: 0
No. of Subjects with a DLT ([5]; Dose Level 7 (n = 6), 1050 mg BID, Nausea): 2
No. of Subjects with a DLT ([5]; Dose Level 7 (n = 6), 1050 mg BID, Total): 2
No. of Subjects with a DLT ([5]; Dose Level 7 (n = 6), 1050 mg BID, Vomiting): 2
Number of DLTs Grade 1 [5, 12]: 0
Number of DLTs Grade 2 [5, 12]: 0
Number of DLTs Grade 3 [5, 12]: 2
Number of DLTs Grade 4 [5, 12]: 0
Number of DLTs Grade 1 [5, 13]: 0
Number of DLTs Grade 2 [5, 13]: 1
Number of DLTs Grade 3 [5, 13]: 1
Number of DLTs Grade 4 [5, 13]: 0
No. of Subjects with a DLT ([5]; Dose Level 8 (n = 3), 1500 mg BID, Elevated ALT): 1
No. of Subjects with a DLT ([5]; Dose Level 8 (n = 3), 1500 mg BID, Elevated AST): 1
No. of Subjects with a DLT ([5]; Dose Level 8 (n = 3), 1500 mg BID, Elevated Amylase): 1
No. of Subjects with a DLT ([5]; Dose Level 8 (n = 3), 1500 mg BID, Hypokalaemia): 1
No. of Subjects with a DLT ([5]; Dose Level 8 (n = 3), 1500 mg BID, Total): 2
Number of DLTs Grade 1 [5, 14]: 0
Number of DLTs Grade 2 [5, 14]: 0
Number of DLTs Grade 3 [5, 14]: 1
Number of DLTs Grade 4 [5, 14]: 0
Number of DLTs Grade 1 [5, 15]: 0
Number of DLTs Grade 2 [5, 15]: 0
Number of DLTs Grade 3 [5, 15]: 1
Number of DLTs Grade 4 [5, 15]: 0
Number of DLTs Grade 1 [5, 16]: 0
Number of DLTs Grade 2 [5, 16]: 0
Number of DLTs Grade 3 [5, 16]: 1
Number of DLTs Grade 4 [5, 16]: 0
Number of DLTs Grade 1 [5, 17]: 0
Number of DLTs Grade 2 [5, 17]: 0
Number of DLTs Grade 3 [5, 17]: 0
Number of DLTs Grade 4 [5, 17]: 1
No. of Subjects with a DLT ([5]; Part C - (n = 3), 750 mg BID, Total): 0
patients who died during the study ([5]; determined by investigators to be unrelated to MK-8033): Five
maximum tolerated dose (MTD) ([5]; dose level 6, oral): 750 mg BID
recommended phase II dose (RP2D) ([5]; dose level 6, acute and chronic toxicity, TITE-CRM): 750 mg BID
Alopecia, All Grades, % ([5]; treatment-related, n = 46): 19.6%
Anorexia, All Grades, % ([5]; treatment-related, n = 46): 17.4%
Decreased Hemoglobin, All Grades, % ([5]; treatment-related, n = 46): 6.5%
Decreased Hemoglobin, Grade ≥ 3, % ([5]; treatment-related, n = 46): 2.2%
Diarrhea, All Grades, % ([5]; treatment-related, n = 46): 6.5%
Dysgeusia, All Grades, % ([5]; treatment-related, n = 46): 8.7%
Dyspepsia, All Grades, % ([5]; treatment-related, n = 46): 6.5%
Dyspepsia, Grade ≥ 3, % ([5]; treatment-related, n = 46): 4.3%
Elevated ALT, All Grades, % ([5]; treatment-related, n = 46): 17.4%
Elevated ALT, Grade ≥ 3, % ([5]; treatment-related, n = 46): 2.2%
Elevated AST, All Grades, % ([5]; treatment-related, n = 46): 10.9%
Elevated AST, Grade ≥ 3, % ([5]; treatment-related, n = 46): 2.2%
Elevated Amylase, All Grades, % ([5]; treatment-related, n = 46): 6.5%
Elevated Amylase, Grade ≥ 3, % ([5]; treatment-related, n = 46): 4.3%
Elevated Creatinine, All Grades, % ([5]; treatment-related, n = 46): 13.0%
Elevated Lipase, All Grades, % ([5]; treatment-related, n = 46): 6.5%
Elevated Lipase, Grade ≥ 3, % ([5]; treatment-related, n = 46): 4.3%
Fatigue, All Grades, % ([5]; treatment-related, n = 46): 28.3%
Fatigue, Grade ≥ 3, % ([5]; treatment-related, n = 46): 2.2%
Headache, All Grades, % ([5]; treatment-related, n = 46): 6.5%
Hypokalemia, All Grades, % ([5]; treatment-related, n = 46): 6.5%
Hypokalemia, Grade ≥ 3, % ([5]; treatment-related, n = 46): 2.2%
Lymphopenia, All Grades, % ([5]; treatment-related, n = 46): 8.7%
Lymphopenia, Grade ≥ 3, % ([5]; treatment-related, n = 46): 4.3%
Nausea, All Grades, % ([5]; treatment-related, n = 46): 21.7%
Nausea, Grade ≥ 3, % ([5]; treatment-related, n = 46): 4.3%
Vomiting, All Grades, % ([5]; treatment-related, n = 46): 13.0%
Vomiting, Grade ≥ 3, % ([5]; treatment-related, n = 46): 2.2%
selectivity (tyrosine kinases): target multiple tyrosine kinases
HGF-induced phosphorylation of c-Met (c-Met [6]): inhibited
phosphorylation of AKT and ERK1/2 (c-Met [6]): inhibited
plasma concentrations relative to IC50 for target inhibition (GTL-16 xenograft; mice): exceeding the IC50 for target inhibition for 24 h/day
tolerability (GTL-16 xenograft; mice): well-tolerated
pathway activation and tumor growth (GTL-16 xenograft): inhibited
radiosensitization [7]: radiosensitized
max concentration versus dose ([8]; 50 to 1500 mg BID, dose proportionality not assessable): appears to increase with dose
Day 14/Day 1 geometric mean accumulation ratios for Cmax ([8]; 200 to 1500 mg BID dose range, not conclusive): 1.2 to 4.2
impact of co-administered omeprazole on steady state Cmax, AUC0–12h and Tmax ([8]; Part C, 770 mg BID with or without 20 mg omeprazole, two patients): no effect; also recorded: does not appear to strongly impact
Tmax ([8]; human, plasma, oral): 1 to 3 h
IC50 for proliferation [9]: sub-micromolar

COc1cc2nccc(Oc3ccc(NC(=O)C4(C(=O)Nc5ccc(F)cc5)CC4)cc3)c2cc1OC [cabozantinib]
response rate (medullary thyroid cancer): 49%
IC50 (c-Met [1]): 1.3 nM

O=C1NC(=O)[C@@H](c2cn3c4c(cccc24)CCC3)[C@@H]1c1c[nH]c2ccccc12 [tivantinib, reference compound]
IC50 (c-Met [1]): 100 nM
selectivity (tyrosine kinases): only binds to c-Met

Source: publication PMC7507839 (Investigational new drugs, 2018)
